Screening data: PubChem BioAssay, several laboratories
Biofilm kill mix = mixture kills Candida albicans biofilm cells | C. albicans biofilm persisters + clotrimazole, fluorescence viability; primary screen in compound mixtures of four per well | inhibition, % at 7.6 µM | hit rate 0.02% among 120,000;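 active means inhibition above 30.3% in the primary screen of four-compound pools, then above 30% when the compound was retested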;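 further: compounds exposed to preformed 24 h biofilms for 48 h; 0% = untreated biofilm control and 100% = clotrimazole plus chlorhexidine kill blank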
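Test system: C. albicans CAF4-2 wild-type biofilms; buffer or medium: RPMI/MOPS medium, pH 7.0; schedule: 24 h biofilm formation, then 48 h compound exposure, 37 °C; detection: Alamar Blue fluorescence; measure: percent inhibition of biofilm viability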
Dynein cargo inh = blocks dynein driven cargo transport along microtubules | hit rate 0.47% among 220,000 | AID 1381 | 3617.4 mouse cells, GR-EGFP nuclear translocation imaging; test concentration mostly 20 µM; stimulated with dexamethasone, 1 µM; stronger effect = lower value | z-score, hits read low;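 active means plate z-score of nuclear minus cytoplasmic receptor signal below a set negative limit, without overly bright fluorescence or cell loss, cut at about -3.5 in these data, passing the limit was not always enough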;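 further: z-score of nuclear minus cytoplasmic ring GR-EGFP intensity difference per well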
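Buffer or medium – tet-free medium with charcoal-stripped serum · Signal – automated 10x imaging of fixed Hoechst-stained cells · Also added – dexamethasone agonist, 1.0 µM final, for 30 min · Incubation – induction 48 h, compound 1 h, agonist 30 min · Read-out – GR-EGFP nuclear translocation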
S1P4 antag = human S1P4 receptor antagonism; O95977; S1P4-expressing cells, antagonist mode, reporter read-out; inhibition, % at 4.98 µM; hit rate 0.26% among 220,000; AID 1510; in the data active means inhibition above about 29%;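 further: 0% = wells stimulated with agonist and 100% = vehicle wells without agonist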
S1P3 antag = antagonists of human S1P3 receptor | CHO S1P3 NFAT-BLA reporter, FRET fluorescence, antagonist mode | Q99500 | hit rate 0.27% among 170,000 | inhibition, % at 4.98 µM;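 active means inhibition above the plate cutoff, the mean inhibition of test wells on that plate plus 3 SD, cut at about 28% in these data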;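 further: cells challenged with S1P at its EC80 of 0.8 µM; blue over green emission ratio from cleaved BLA substrate after 4 h stimulation; 0% = S1P-stimulated wells and 100% = unstimulated DMSO-only wells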
Target sequence (Q99500 whole entry, looked up): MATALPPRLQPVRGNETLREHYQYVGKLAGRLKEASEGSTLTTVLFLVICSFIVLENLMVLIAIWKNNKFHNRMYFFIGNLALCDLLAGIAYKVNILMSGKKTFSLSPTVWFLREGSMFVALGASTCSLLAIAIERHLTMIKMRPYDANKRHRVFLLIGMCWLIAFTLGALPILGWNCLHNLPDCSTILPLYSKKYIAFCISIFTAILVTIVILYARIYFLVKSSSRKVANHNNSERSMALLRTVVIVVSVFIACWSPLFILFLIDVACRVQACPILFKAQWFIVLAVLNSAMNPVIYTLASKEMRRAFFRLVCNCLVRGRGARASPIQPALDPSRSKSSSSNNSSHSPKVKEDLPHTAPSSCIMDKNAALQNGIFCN
TbHK1 inh = blocks Trypanosoma brucei hexokinase 1 activity; inhibition, % at 10 µM; recombinant TbHK1, G6PDH-coupled NADH A340; AID 1430; hit rate 0.11% among 220,000;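 active means inhibition of 50% or more in the single-dose primary screen; inactive means inhibition below 50%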
S1P4 agonist = agonists of human S1P4 receptor; O95977; S1P4-expressing cell line, agonist reporter assay; activation, % at 4.98 µM; hit rate 0.35% among 220,000; AID 1509; in the data active means activation above about 11%;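 further: 0% = DMSO vehicle and 100% = reference agonist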
* hit, by the source's call; · = no result shown. A selection: hits, their analogues and other compounds. The true share with any hit is near 1.3%.

SMILES	Biofilm kill mix	Dynein cargo inh	S1P4 antag	S1P3 antag	TbHK1 inh	S1P4 agonist
CCCCC(C(=O)O)C(C)CC(=O)Nc1nccs1 (stereo not given)	30	0.67	-12	-8	-16	1
CC1C/C(=C\c2cccnc2)C(=O)/C(=C/c2cccnc2)C1 (stereo not given)	18	-6.4*	4	1	-14	-2
COc1ccc(C)cc1N1C(=N)/C(=C2/Nc3ccccc3S2)C(c2ccccc2)C1=O (stereo not given)	19	-3.6*	-4	8	-13	-1
COc1ccccc1NC(=O)C1=C(C)NC(=O)NC1c1cccs1 (stereo not given)	10	0.029	-9	-12	-1	1
COc1ccc2nc(NC(=O)CC3Oc4ccccc4NC3=O)sc2c1 (stereo not given)	27	0.015	-17	2	-11	-1
CCCCCCCCCCCCCCCC[n+]1cccc2ccccc21	4	-5.2*	-14	21	55*	2
Cn1nc([N+](=O)[O-])c(C(C#N)c2ccccn2)c(Cl)c1=O (stereo not given)	-3	-5.9*	-5	0	-8	1
CCn1cc(CNC(=O)/C=C/c2ccc([N+](=O)[O-])cc2)c(C)n1	·	0.054	-15	·	-27	1
O=C(CSc1nnnn1C1CC2CCC1C2)Nc1ccnc2ccccc12 (stereo not given)	·	-0.62	-22	64*	0	0
COc1ccc2c(c1)CCc1c(C(=O)NCc3cccnc3)noc1-2	·	-0.047	-9	70*	-1	0
CCCS(=O)(=O)N1CCN(C(=O)c2cc(OC)cc(OC)c2)CC1	·	1.2	5	95*	1	-1
NNc1nc2c(-c3ccc(Cl)cc3)nnn2c2ccccc12	11	1.2	-5	-7	-10	4
COc1ccc(S(=O)(=O)Nc2cc(C)ccn2)cc1OC	·	-0.33	-6	115*	2	0
Nc1nc(Nc2ccccc2F)nc(N2CCOCC2)c1[N+](=O)[O-]	27	2.6	-13	-19	-35	1
CCOC(=O)n1c(=O)[nH]c2ccc(Br)cc21	4	1.1	-17	-8	2	2
CC1(C)CC(N=Cc2c(O)n(Cc3ccc4c(c3)OCO4)c(=O)c3ccccc23)CC(C)(C)N1	13	-0.6	-11	-8	-9	0
CCOC(=O)c1c(NC(=O)c2nn(CC)cc2Br)c(C#N)cn1-c1ccccc1	·	-0.046	-16	59*	-5	2
CC(C)c1nc2ccc(Br)cn2c1NC1CCCC1	9	-1.5	-6	1	-5	2
Cc1ccc2[nH]c3c(NCc4ccco4)ncnc3c2c1	·	-0.37	2	59*	-10	-2
COc1nc(Nc2nc3ccccc3c(=O)[nH]2)nc2ccc(C)cc12	25	-0.07	-9	70*	-27	-1
O=C(CCCn1c(=S)[nH]c2ccccc2c1=O)NC1CCCC1	·	-0.84	18	60*	1	1
CCOC(=O)/C(C#N)=C/c1c(Oc2cccc(C)c2)nc2c(C)cccn2c1=O	15	-0.79	-15	-17	-5	0
COc1ccc([N+](=O)[O-])cc1N(CC(=O)N1CCCC1)S(C)(=O)=O	10	-0.26	0	1	-7	0
COc1ccc(S(=O)(=O)N2CCC3(CC2)OCCO3)cc1	10	0.42	-12	-4	-1	1
Cc1ccc(Nc2nnc(SCC(=O)Nc3cc(C(=O)O)ccc3C)s2)c(C)c1	10	0.6	9	-3	-2	0
SMILES	Biofilm kill mix	Dynein cargo inh	S1P4 antag	S1P3 antag	TbHK1 inh	S1P4 agonist
CC(C)(C)c1ccc(C(=O)NCc2cccnc2)cc1	·	-1	-3	75*	6	-1
CSCC[C@H](NC(=O)OC(C)(C)C)c1nnc(SCC(=O)Nc2c(C)cccc2C)o1	·	-0.18	-24	11	51*	1
CCc1cccc(N(C(=O)c2csnn2)C(C(=O)NC(C)(C)C)c2ccccn2)c1 (stereo not given)	6	-0.3	-3	-14	-2	3
CCOC(=O)COc1cc([N+](=O)[O-])cc2cccnc12	20	0.74	9	-16	-10	1
COC(=O)c1cc2c(=O)n3ccccc3nc2n(C(C)C)c1=N	·	-0.39	-28	1	-5	12*
Cc1ccc(C)c(Sc2ccc(NC(=O)CCl)cc2)c1	-7	-4.2*	8	7	34	6
O=Cc1cccn1-c1sc2c(c1C(=O)O)CCCC2	11	0.29	-5	-6	33	1
O=[N+]([O-])c1cc(S(=O)(=O)N2CCCCCC2)ccc1Cl	12	-2.3	86*	-20	8	-5
CCCCOc1ccc(S(=O)(=O)Nc2cc(OC)ccc2OC)cc1	·	-0.12	-4	55*	12	-2
Cc1cc(C)nc(/N=C2\NC(=O)CC(C(=O)O)N2c2ccc(Oc3ccccc3)cc2)n1 (stereo not given)	·	0.3	20	-6	8	0
CN(C)S(=O)(=O)Oc1cc(Cl)ccc1C(=O)Nc1ccc(F)cc1F	18	0.51	2	3	6	-1
O=c1oc2c(O)c(O)cc3c(=O)oc4c(O)c(O)cc1c4c23	19	-0.83	-4	-11	66*	1
CC(=O)OC1COC(OC2C(O)C(C)OC(OC3C(OC4CCC5(C)C(CCC6(C)C5CC=C5C7CC(C)(C)CCC7(C(=O)O)CCC56C)C4(C)CO)OCC(O)C3O)C2O)C(O)C1OC(C)=O (stereo not given)	21	-5.3*	15	15	-11	2
CCCCN(C)C(=S)Nc1ccc2nc3n(c(=O)c2c1)CCCCC3	9	0.65	-13	20	6	1
CCCCNC(=O)C1CC(c2cccc([N+](=O)[O-])c2)=NO1 (stereo not given)	·	1.1	0	·	-2	3
O=C(Nc1nc(-c2ccc3c(c2)OCCO3)cs1)C1CCCC1	-4	-0.25	-2	-6	-5	0
CCN1CCc2c(sc(NC(=O)Nc3ccc(Cl)c(Cl)c3)c2C(N)=O)C1	15	-3.3	-7	29*	2	0
Cc1ccc(NNC(=O)c2ccno2)c(C)c1	16	0.56	2	2	-8	-2
O=c1cc(N2CCCC2)c2ccccc2o1	30	-0.35	-19	-7	-10	-1
CN(C)c1ccc(C(=O)Nc2nc3c(s2)CCCC3)cc1	·	0.11	2	90*	-16	0
CC(=O)NC(C)C(c1cccs1)N1CCN(c2ccccc2)CC1 (stereo not given)	·	0.95	-13	64*	7	4
Cc1cc(C)c(NC(=O)CN2CCN(C)CC2)c(C)c1	·	0.37	·	79*	-1	·
O=C1CC(=O)N(CCNc2ncc(C(F)(F)F)cc2Cl)C(=O)N1	·	0.019	-6	·	6	-2
CCOC(=O)c1c(C)nc2ccccn12	·	0.091	-14	70*	4	-1
CCOC(=O)c1sc2nc(NC(=O)c3cccs3)sc2c1C	·	·	·	70*	·	·
CCCCN(C)C(=O)c1cn(C)c2ccc(S(=O)(=O)N(C)C)cc2c1=O	·	1.6	3	87*	-32	0
